Measured values: ChEMBL document CHEMBL2093137, “WHO-TDR NTD Screening”
In brackets after ≈: the same amount, converted by molar mass.

Legend:
Schistosoma mansoni = assay: WHO-TDR: Schistosomiasis; assay type: functional; set-up: concentration or dose not given beside the values
In short: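 Whole-organism screen of a 10,000-compound diverse library from Life Chemicals, filtered for drug-likeness and reactive groups, against larval and/or adult worms of Schistosoma mansoni Puerto Rican strain. The assay followed previously published standard procedures, with a reference drug as positive control. Activity is reported as percent inhibition and as IC50.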

Leishmania infantum = assay: WHO-TDR: Leishmaniasis; assay type: functional, organism-based, Mus musculus; conditions: Macrophage
In short: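 A diverse library of 10,000 compounds from Life Chemicals, filtered for drug-likeness and reactive groups, was screened against whole organisms. The targets were intracellular amastigotes of Leishmania infantum MHOM/MA(BE)/67 growing in murine peritoneal macrophages. Previously published standard procedures were followed, with a reference drug as positive control. Antiparasitic potency is given as IC50.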

Trypanosoma cruzi = assay: WHO-TDR: Chagas disease; assay type: functional, organism-based, Homo sapiens; conditions: MRC5
In short: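 Following previously published standard procedures, with a reference drug as positive control, a whole-organism assay was run on Trypanosoma cruzi Tulahuen CL2 beta-galactosidase strain amastigotes inside MRC-5SV2 human lung fibroblast host cells. The 10,000 compounds tested formed a diverse Life Chemicals library filtered for drug-likeness and reactive groups. Results are expressed as IC50 for antiparasitic potency.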

Onchocerca ochengi [1] = assay: (§1) WHO-TDR: Onchocerciasis; assay type: functional; set-up: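 at 12.5 µM on microfilariae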
In short: (§2)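 Whole-organism screen of a 10,000-compound diverse library from Life Chemicals, filtered for drug-likeness and reactive groups, against microfilariae of Onchocerca ochengi or Onchocerca lienalis, used as animal-pathogen stand-ins for the human parasite. The assay followed previously published standard procedures, with reference drugs as positive controls. Activity is reported as percent inhibition and as IC50.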

[2] = WHO-TDR: Cytotoxicity; assay type: toxicity, cell-based; conditions: human, MRC5 cells
Plasmodium falciparum K1 = assay: WHO-TDR: Malaria; assay type: functional, organism-based, Homo sapiens; conditions: Erythrocyte
In short: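 A diverse library of 10,000 compounds from Life Chemicals, filtered for drug-likeness and reactive groups, was screened against the intra-erythrocytic Plasmodium falciparum K1 strain in human red blood cells. Previously published standard procedures were followed, with a reference drug as positive control. Antiplasmodial potency is given as IC50.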

[3] = test system: Trypanosoma brucei brucei; assay: WHO-TDR: Human African Trypanosomiasis (HAT); assay type: functional, organism-based; conditions: Squib-427
In short: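 A diverse library of 10,000 compounds from Life Chemicals, filtered for drug-likeness and reactive groups, was screened against bloodstream forms of Trypanosoma brucei Squib 427 strain in a whole-organism assay. Previously published standard procedures were followed, with reference drugs serving as positive controls. Antiparasitic potency is given as IC50.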

Onchocerca ochengi [4] = assay: as §1; assay type: functional; set-up: concentration or dose not given beside the values; in short: as §2; remark: listed apart in the source

SMILES | % Inhibition (Schistosoma mansoni) [%] | IC50 (Leishmania infantum) [µg/mL] | IC50 (Trypanosoma cruzi) [µg/mL] | % Inhibition (Onchocerca ochengi [1]) [%] | IC50 [2] [µg/mL] | IC50 (Plasmodium falciparum K1) [µg/mL] | IC50 [3] [µg/mL] | % Inhibition (Onchocerca ochengi [4]) [%]
Cc1cc(=O)[nH]c(-n2nc(C)cc2NC(=O)/C=C/c2ccc3c(c2)OCO3)n1 | 0 | 3.6 (≈ 9.49 µM) | 0.801 (≈ 2.11 µM) | 0 | 3.73 (≈ 9.85 µM) | 4.74 (≈ 12.5 µM) | 3.56 (≈ 9.37 µM) | 0
CCOc1cccc2cc(-c3csc(NC(=O)c4sc5ccccc5c4Cl)n3)oc12 | 0 | 3.69 (≈ 8.11 µM) | 11.8 (≈ 25.9 µM) | 0 | 0.237 (≈ 0.521 µM) | > 13.6 | 0.237 (≈ 0.521 µM) | 0
O=C(NCc1cc(-c2ccccc2F)on1)c1ccc(Br)o1 | 0 | > 11 | > 11 | 100 | > 11 | > 11 | > 11 | 0
CCCc1cc(=O)[nH]c(-n2nc(C)cc2NC(=O)COc2ccc(Cl)cc2Cl)n1 | 0 | > 13.1 | 0.395 (≈ 0.904 µM) | 75 | 0.362 (≈ 0.83 µM) | 5.1 (≈ 11.7 µM) | 0.47 (≈ 1.08 µM) | 0
COc1ccc(Cl)cc1S(=O)(=O)Nc1ccc2c(c1)CCC(=O)N2CCC(C)C | 0 | > 13.1 | > 13.1 | 100 | > 13.1 | > 13.1 | 10.2 (≈ 23.4 µM) | 0
Cc1ccc2nc(-c3ccc(NC(=O)CC4CSc5nc(C)cc(=O)n54)cc3)sc2c1 (stereo unspecified) | 0 | > 13.5 | > 13.5 | 100 | > 13.5 | 3.38 (≈ 7.54 µM) | > 13.5 | 0
O=S(=O)(Nc1nc2c(Cl)cccc2s1)c1ccc(Cl)cc1 | 0 | > 10.8 | 10.2 (≈ 28.4 µM) | 100 | > 10.8 | > 10.8 | > 10.8 | 0
Cc1cc(=O)[nH]c(-n2nc(C)cc2NC(=O)c2c(F)cccc2Cl)n1 | 0 | 5.62 (≈ 15.5 µM) | 0.331 (≈ 0.915 µM) | 0 | 0.39 (≈ 1.08 µM) | 3.62 (≈ 10 µM) | 1.96 (≈ 5.43 µM) | 0
COc1ccc(S(=O)(=O)CC(=O)Nc2sc(-c3ccccc3)cc2C(N)=O)cc1 | 0 | > 12.9 | > 12.9 | 100 | > 12.9 | 6.93 (≈ 16.1 µM) | 4.28 (≈ 9.95 µM) | 0
CN1CCN(C(CNC(=O)c2c(F)cccc2F)c2ccsc2)CC1 (stereo unspecified) | 0 | > 11 | 0.406 (≈ 1.11 µM) | 0 | > 11 | > 11 | > 11 | 0
CC(C)CCN1C(=O)CCc2cc(NC(=O)COc3ccc(Cl)cc3)ccc21 | 0 | > 12 | 3.45 (≈ 8.61 µM) | 100 | > 12 | 7.34 (≈ 18.3 µM) | 3.89 (≈ 9.71 µM) | 0
CN1CCN(C(CNC(=O)COc2ccccc2F)c2ccc3c(c2)CCN3C)CC1 (stereo unspecified) | 0 | 1.9 (≈ 4.46 µM) | > 12.8 | 0 | > 12.8 | 3.56 (≈ 8.35 µM) | 4.14 (≈ 9.71 µM) | 0
Cc1ccc2c(c1)NC(=O)c1cc(NC(=O)C3CCCC3)ccc1O2 | 0 | > 10.1 | > 10.1 | 0 | > 10.1 | 0.441 (≈ 1.31 µM) | > 10.1 | 0
O=C(Cc1csc(SCc2ccc(Cl)cc2)n1)NCCC1=CCCCC1 | 0 | > 12.2 | 3.58 (≈ 8.8 µM) | 100 | > 12.2 | > 12.2 | 3.86 (≈ 9.49 µM) | 0
O=C(NCC1CC(=O)N(c2ccc(Cl)cc2)C1)NC1CCCCC1 (stereo unspecified) | 0 | > 10.5 | > 10.5 | 0 | > 10.5 | > 10.5 | > 10.5 | 100
CCSc1nnc(-c2ccccc2)c2sc(C)nc12 | 0 | 2.79 (≈ 9.71 µM) | 0.259 (≈ 0.901 µM) | 100 | 4.9 (≈ 17 µM) | 1.39 (≈ 4.82 µM) | 0.146 (≈ 0.508 µM) | 0
Cc1cc(=O)[nH]c(-n2nc(C)cc2NC(=O)c2ccccc2C(F)(F)F)n1 | 0 | > 11.3 | 0.409 (≈ 1.08 µM) | 0 | 2.61 (≈ 6.91 µM) | > 11.3 | > 11.3 | 0
Cc1cc(NC(=O)C2(c3ccc(Cl)cc3)CCCC2)n(-c2nc3c(c(=O)[nH]2)CCC3)n1 | 56.7 | > 13.1 | 0.37 (≈ 0.844 µM) | 0 | 0.338 (≈ 0.772 µM) | 0.644 (≈ 1.47 µM) | 0.42 (≈ 0.959 µM) | 0
CCOc1ccc2ccccc2c1C(=O)Nc1cc(C)nn1-c1nc(C)cc(=O)[nH]1 | 100 | 0.627 (≈ 1.55 µM) | < 0.121 | 100 | 0.364 (≈ 0.902 µM) | 0.399 (≈ 0.989 µM) | 0.327 (≈ 0.811 µM) | 60
O=C1CC(CNS(=O)(=O)c2ccccc2C(F)(F)F)CN1c1ccc(Cl)cc1 (stereo unspecified) | 0 | > 13 | 4.11 (≈ 9.49 µM) | 100 | > 13 | > 13 | 4.25 (≈ 9.83 µM) | 0
COc1ccc(Cl)cc1C(=O)Nc1cc(C)nn1-c1nc2c(c(=O)[nH]1)CCC2 | 50 | 6.21 (≈ 15.5 µM) | 0.361 (≈ 0.902 µM) | 0 | 0.685 (≈ 1.71 µM) | > 12 | 0.388 (≈ 0.97 µM) | 0
CCc1ccc2nc(N(CCN(CC)CC)C(=O)Cc3ccc4c(c3)OCO4)sc2c1 | 0 | 7.4 (≈ 16.8 µM) | 3.61 (≈ 8.21 µM) | 0 | > 14.3 | 4.52 (≈ 10.3 µM) | 0.457 (≈ 1.04 µM) | 0
